Columns and labels:
MT4 [1] = assay: Effective concentration against HIV-1 induced cytopathicity in MT-4 cells using MTT method; assay type: functional, cell-based; conditions: Homo sapiens
Procedure, shortened: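 MT-4 cells acutely infected with HIV-1; inhibition of virus-induced cytopathicity; viable cells determined by MTT; EC50 = dose (µM) giving 50% protection from cytopathicity.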

[2] = Selectivity index, ratio of CC50 to EC50; assay type: functional
Procedure, shortened: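 Ratio of CC50 (mock-infected MT-4 viability, MTT) to EC50 (protection of MT-4 cells from HIV-1 cytopathicity, MTT).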

MT4 [3] = assay: 50% cytotoxic concentration against mock-infected MT-4 cells using MTT method; assay type: functional; conditions: Homo sapiens
Procedure, shortened: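 Viability of mock-infected MT-4 cells run in parallel with the antiviral assay; viable cells counted by MTT; CC50 = dose (µM) reducing viability by 50%.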

| Structure (SMILES) | EC50 (MT4 [1]) | Selectivity [2] | CC50 (MT4 [3]) |
| --- | --- | --- | --- |
| C=Cc1cc(C(=O)OCC)n(S(=O)(=O)c2cc(Cl)ccc2N)c1 | 0.17 µM | 274 | 47 µM |
| CCOC(=O)c1cc(COC)cn1S(=O)(=O)c1cc(Cl)ccc1N | 0.4 µM | > 500 | > 200 µM |
| CC(C)OC(=O)c1cc(CO)cn1S(=O)(=O)c1cc(Cl)ccc1N | 0.1 µM | 1160 | 116 µM |
| CCOC(=O)c1cccn1S(=O)(=O)c1cc(Cl)ccc1-n1cccc1 | > 110 µM |  | 110 µM |
| CCOC(=O)c1cc(C(C)O)cn1S(=O)(=O)c1cc(Cl)ccc1N (stereo unspecified) | 0.25 µM | 460 | 115 µM |
| CCOC(=O)c1cc(COc2ccccc2)cn1S(=O)(=O)c1cc(Cl)ccc1N | 4.1 µM | > 49 | > 200 µM |
| Cc1ccnc2c1NC(=O)c1cccnc1N2C1CC1 [NEVIRAPINE] | 0.35 µM |  | > 200 µM |
| CCOC(=O)c1cccn1S(=O)(=O)c1cc(Cl)ccc1N |  | > 1430 | > 200 µM |
| CCOC(=O)c1cc(C)cn1S(=O)(=O)c1cc(Cl)ccc1N | 0.09 µM | > 2220 | > 200 µM |
| CCOC(=O)c1cccn1S(=O)(=O)c1c(N)cccc1Cl | 72 µM | 2.5 | 180 µM |
| CCOC(=O)c1cc(CO)cn1S(=O)(=O)c1cc(Cl)ccc1N | 0.045 µM | 5330 | 240 µM |
| CCOC(=O)c1cc(CNc2ccccc2)cn1S(=O)(=O)c1cc(Cl)ccc1N | 3.1 µM | > 55.5 | > 200 µM |
| CC(C)OC(=O)c1cc(CNc2ccccc2)cn1S(=O)(=O)c1cc(Cl)ccc1N | 0.2 µM | 200 | 40 µM |

Source: ChEMBL document CHEMBL1133020, “Structure-based design, synthesis, and biological evaluation of novel pyrrolyl aryl sulfones: HIV-1 non-nucleoside reverse transcriptase inhibitors active at nanomolar concentrations” (J Med Chem, 2000)
